Test results published in ChEMBL document CHEMBL1135744, “Design, synthesis, and structure-activity relationship of 6-alkynylpyrimidines as potent adenosine kinase inhibitors” (J Med Chem, 2002).
Calls of active or inactive are those of the source. The calls are words filed in the database; no cut-off is given here.

Tests used:
IMR-32 [1] = test: Evaluated in vitro for the inhibition of Adenosine (ADO) phosphorylation in intact IMR-32 human neuroblastoma cells.; assay type: functional, cell-based
Outline: (§1)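 IMR-32 human neuroblastoma cells were preincubated 10 min with compound (10^-11 to 10^-4 M), then given [U-14C]ADO (added as a 2 μM solution) for 20 min. Buffer was aspirated and cells were snap-frozen in liquid nitrogen, then thawed 20 min at room temperature. Supernatant was spotted on DE-81 disks, washed and counted by scintillation.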

Adenosine kinase = Adenosine kinase (Rattus norvegicus, UniProt Q64640); test: Evaluated in vitro for inhibitory activity against Adenosine kinase (AK)
Adenosine kinase, sequence (Q64640 whole entry): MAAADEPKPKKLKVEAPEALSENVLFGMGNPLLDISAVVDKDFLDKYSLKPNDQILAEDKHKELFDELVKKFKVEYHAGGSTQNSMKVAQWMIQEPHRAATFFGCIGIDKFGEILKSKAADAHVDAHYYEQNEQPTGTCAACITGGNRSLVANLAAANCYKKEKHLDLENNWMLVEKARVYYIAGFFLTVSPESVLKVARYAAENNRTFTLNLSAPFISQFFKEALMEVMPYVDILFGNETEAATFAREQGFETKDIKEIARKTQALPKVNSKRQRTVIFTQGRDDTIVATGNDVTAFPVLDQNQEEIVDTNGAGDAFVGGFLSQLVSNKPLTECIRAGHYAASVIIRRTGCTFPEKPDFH
Outline: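 Rat brain cytosol was the adenosine kinase source. The mix held 64 mM Tris-HCl pH 7.5, 0.2 mM MgCl2, 1 mM ATP and 0.2 μM [U-14C]ADO or [2-3H]ADO, incubated 15 min at 23 °C. Aliquots were spotted onto DE-81 anion-exchange disks, washed in 2 mM ammonium formate, rinsed and dried. Bound radioactivity was counted by scintillation.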

IMR-32 [2] = test: Evaluated in vitro for the inhibition of Adenosine (ADO) phosphorylation in intact cells.; assay type: functional, cell-based; settings: Homo sapiens; outline: as §1
Rattus norvegicus [3] = species on record: Rattus norvegicus; test: Nociceptive paw flinching in rats assessed 30 min following an intraplantar injection of 5% formalin into the right hind paw.; assay type: functional; settings: 0.5 h
Outline: (§2)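 Rats received an intraplantar injection of 5% formalin (50 μL) into the right hindpaw, and nociceptive flinching was scored 30 min afterward. Data are mean ± SEM, n = 6-8 per dose group.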

Rattus norvegicus [4] = species on record: Rattus norvegicus; test: Antihyperalgesic effect in the carrageenan induced thermal hyperalgesia model; assay type: functional
Rattus norvegicus [5] = test: Antihyperalgesic effect in the carrageenan induced thermal hyperalgesia model uM/Kg; assay type: functional, organism-based
Rattus norvegicus [6] = test: Nociceptive paw flinching in rats assessed 30 min following an intraplantar injection of 5% formalin into the right hind paw; NA=not active uM/Kg; assay type: functional, organism-based; outline: as §2
Rattus norvegicus [7] = test: Nociceptive paw flinching in rats assessed 30 min following an intraplantar injection of 5% formalin into the right hind paw.; NA=not active uM/Kg; assay type: functional, organism-based; outline: as §2

Row | IC50 (IMR-32 [1]) [µM] | IC50 (Adenosine kinase) [µM] | IC50 (IMR-32 [2]) [µM] | SMILES | further results
1 | > 1 | 0.12 | – | Nc1cc(C#Cc2ccc(N3CCOCC3)nc2)ncn1 | –
2 | – | 0.005 | 0.725 | CN(Cc1cccc(Br)c1)c1c(N)ncnc1C#Cc1ccc(N2CCOCC2)nc1 | –
3 | 0.7 | 0.04 | – | Nc1ncnc(C#Cc2ccc(N3CCOCC3)nc2)c1Cc1ccccc1 | ED50 (Rattus norvegicus [3]): 30 µmol/kg
4 | 1 | 0.04 | – | Nc1ncnc(C#Cc2ccc(N3CCOCC3)nc2)c1CN1CCc2ccccc2C1 | –
5 | – | 0.0035 | 0.58 | Nc1ncnc(C#Cc2ccc(N3CCOCC3)nc2)c1CCCc1cccc(Br)c1 | –
6 | 0.28 | 0.028 | – | CN(c1cccc(Br)c1)c1c(N)ncnc1C#Cc1ccc(N2CCOCC2)nc1 | –
7 | 0.388 | 0.246 | – | CN(Cc1ccc2ccccc2c1)c1c(N)ncnc1C#Cc1ccc(N2CCOCC2)nc1 | –
8 | 0.07 | 0.0025 | – | Nc1ncnc(C#Cc2ccc(N3CCOCC3)nc2)c1CCCc1ccccc1 | ED50 (Rattus norvegicus [3]): 8 µmol/kg; ED50 (Rattus norvegicus [4]): > 30 µmol/kg
9 | – | 0.04 | 0.276 | CN(Cc1ccccc1C(F)(F)F)c1c(N)ncnc1C#Cc1ccc(N2CCOCC2)nc1 | –
10 | 0.094 | 0.006 | – | Cc1ccccc1CN(C)c1c(N)ncnc1C#Cc1ccc(N2CCOCC2)nc1 | NA (Rattus norvegicus [5]): inactive; NA (Rattus norvegicus [6]): inactive
11 | 0.124 | 0.03 | – | CN(Cc1ccccc1)c1c(N)ncnc1C#Cc1ccc(N2CCOCC2)nc1 | ED50 (Rattus norvegicus [3]): 10 µmol/kg; ED50 (Rattus norvegicus [4]): 10 µmol/kg
12 | 0.094 | 0.004 | – | Nc1ncnc(C#Cc2ccc(N3CCOCC3)nc2)c1CCCc1cccnc1 | NA (Rattus norvegicus [7]): inactive
13 | 0.118 | 0.002 | – | CN(Cc1ccccc1)Cc1c(N)ncnc1C#Cc1ccc(N2CCOCC2)nc1 | ED50 (Rattus norvegicus [4]): 5 µmol/kg; NA (Rattus norvegicus [7]): inactive
14 | 1 | 0.022 | – | Nc1ncnc(C#Cc2ccc(N3CCOCC3)nc2)c1Cc1cccc(Br)c1 | –
15 | 0.198 | 0.0035 | – | COc1ccc(CCCc2c(N)ncnc2C#Cc2ccc(N3CCOCC3)nc2)cc1 | ED50 (Rattus norvegicus [3]): 20 µmol/kg; ED50 (Rattus norvegicus [4]): > 30 µmol/kg
16 | – | 0.045 | > 1 | Nc1ncnc(C#Cc2ccc(N3CCOCC3)nc2)c1CCCCc1ccccc1 | –
17 | – | 0.106 | 0.36 | CN(Cc1ccc(Cl)cc1)c1c(N)ncnc1C#Cc1ccc(N2CCOCC2)nc1 | –
18 | – | 0.0045 | 0.22 | Nc1ncnc(C#Cc2ccc(N3CCOCC3)nc2)c1CCc1ccccc1 | –
19 | – | 0.0025 | 0.188 | Nc1ncnc(C#Cc2ccc(N3CCOCC3)nc2)c1CCCc1ccccc1Cl | –
20 | – | 0.022 | 0.225 | CN(Cc1cccc(Cl)c1)c1c(N)ncnc1C#Cc1ccc(N2CCOCC2)nc1 | NA (Rattus norvegicus [5]): inactive; NA (Rattus norvegicus [7]): inactive
21 | 0.1 | 0.015 | – | CN(Cc1ccccc1Cl)c1c(N)ncnc1C#Cc1ccc(N2CCOCC2)nc1 | ED50 (Rattus norvegicus [3]): 10 µmol/kg; ED50 (Rattus norvegicus [4]): 3 µmol/kg
22 | – | 0.002 | 0.565 | Nc1ncnc(C#Cc2ccc(N3CCOCC3)nc2)c1CCCc1ccc(Br)cc1 | –
23 | 0.046 | 0.004 | – | Nc1ncnc(C#Cc2ccc(N3CCOCC3)nc2)c1CCCc1ccncc1 | ED50 (Rattus norvegicus [4]): 46 µmol/kg; NA (Rattus norvegicus [7]): inactive
24 | – | 0.2 | 0.345 | CN(Cc1ccc(Cl)c(Cl)c1)c1c(N)ncnc1C#Cc1ccc(N2CCOCC2)nc1 | –
25 | – | 0.09 | 0.515 | CN(Cc1ccc(Br)cc1)c1c(N)ncnc1C#Cc1ccc(N2CCOCC2)nc1 | –
26 | 0.146 | 0.005 | – | CN(Cc1ccccc1Cl)Cc1c(N)ncnc1C#Cc1ccc(N2CCOCC2)nc1 | ED50 (Rattus norvegicus [3]): 30 µmol/kg; ED50 (Rattus norvegicus [4]): > 30 µmol/kg
